# Experiments:
# Type in all cases: functional
# [1] = test system: Mycobacterium tuberculosis; experiment: Antimycobacterial activity against multidrug resistant Mycobacterium tuberculosis 9449/2007 after 21 days by micromethod; settings: 9449/2007, 504 h
# Outline: (§1)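 Multidrug-resistant M. tuberculosis strains, each inoculated at 10^-3 dilution; 234/2005 is resistant to INH, RIF, rifabutin, streptomycin, ethambutol and ofloxacin. MIC determined by micromethod in Šula's semisynthetic medium at 37 °C after 14 and 21 days. Compounds added from DMSO at 0.5–500 µM.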
# [2] = test system: Mycobacterium tuberculosis; experiment: Antimycobacterial activity against multidrug resistant Mycobacterium tuberculosis 234/2005 after 14 days by micromethod; settings: 234/2005, 336 h; outline: as §1
# [3] = test system: Mycobacterium tuberculosis; experiment: Antimycobacterial activity against extensively drug resistant Mycobacterium tuberculosis Praha 131 after 21 days by micromethod; settings: Praha 131, 504 h
# Outline: (§2)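 MIC micromethod in Šula's semisynthetic medium at 37 °C, read after 14 and 21 days. Compounds added as DMSO solutions at 500 down to 0.5 µM (twofold-type series: 500, 250, 125, 62.5, 32, 16, 8, 4, 2, 1, 0.5 µM). Isoniazid standard given in sterile water.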
# [4] = test system: Mycobacterium tuberculosis; experiment: Antimycobacterial activity against multidrug resistant Mycobacterium tuberculosis Praha 1 after 14 days by micromethod; settings: Praha 1, 336 h; outline: as §1
# [5] = test system: Mycobacterium tuberculosis; experiment: Antimycobacterial activity against multidrug resistant Mycobacterium tuberculosis 9449/2007 after 14 days by micromethod; settings: 9449/2007, 336 h; outline: as §1
# [6] = test system: Mycobacterium tuberculosis; experiment: Antimycobacterial activity against multidrug resistant Mycobacterium tuberculosis Praha 1 after 21 days by micromethod; settings: Praha 1, 504 h; outline: as §1
# [7] = test system: Mycobacterium tuberculosis; experiment: Antimycobacterial activity against multidrug resistant Mycobacterium tuberculosis Praha 4 after 21 days by micromethod; settings: Praha 4, 504 h; outline: as §1
# [8] = test system: Mycobacterium tuberculosis; experiment: Antimycobacterial activity against multidrug resistant Mycobacterium tuberculosis 234/2005 after 21 days by micromethod; settings: 234/2005, 504 h; outline: as §1
# [9] = test system: Mycobacterium tuberculosis; experiment: Antimycobacterial activity against multidrug resistant Mycobacterium tuberculosis Praha 4 after 14 days by micromethod; settings: Praha 4, 336 h; outline: as §1
# [10] = test system: Mycobacterium tuberculosis; experiment: Antimycobacterial activity against extensively drug resistant Mycobacterium tuberculosis Praha 131 after 14 days by micromethod; settings: Praha 131, 336 h; outline: as §2
# [11] = test system: Mycobacterium tuberculosis; experiment: Antimycobacterial activity against multidrug resistant Mycobacterium tuberculosis 242/2015 after 21 days by micromethod; settings: 242/2015, 504 h; outline: as §1
# [12] = test system: Mycobacterium tuberculosis; experiment: Antimycobacterial activity against multidrug resistant Mycobacterium tuberculosis 242/2015 after 14 days by micromethod; settings: 242/2015, 336 h; outline: as §1
SMILES,MIC [1] [µM],MIC [2] [µM],MIC [3] [µM],MIC [4] [µM],MIC [5] [µM],MIC [6] [µM],MIC [7] [µM],MIC [8] [µM],MIC [9] [µM],MIC [10] [µM],MIC [11] [µM],MIC [12] [µM]
O=C(Nc1ccc(C(F)(F)F)cc1)c1ccc(Cl)cc1O,1,2,2,1,2,1,2,2,1,2,1,1
O=C(Nc1ccc(C(F)(F)F)cc1)c1cc(Cl)ccc1O,0.5,0.5,0.5,0.5,0.5,0.5,0.5,0.5,0.5,0.5,0.5,0.5
O=C(Nc1ccc(C(F)(F)F)cc1)c1cc(Br)ccc1O,1,2,4,1,2,1,4,4,2,2,2,1
O=C(Nc1ccc(C(F)(F)F)cc1)c1ccc(Br)cc1O,1,1,1,1,1,1,2,2,1,1,1,1
O=C(Nc1ccc(C(F)(F)F)cc1)c1cc(Br)c(Br)cc1O,1,2,2,1,2,1,2,2,2,2,2,1
O=C(Nc1ccc(C(F)(F)F)cc1)c1cc(Br)c(Cl)cc1O,2,2,2,2,2,2,2,2,2,2,2,2
O=C(Nc1ccc(C(F)(F)F)cc1)c1cc(Cl)c(Cl)cc1O,1,1,2,1,2,1,2,2,1,1,1,1
O=C(Nc1ccc(C(F)(F)F)cc1)c1cc(Cl)c(Br)cc1O,2,2,2,2,2,2,4,2,2,2,2,2
NNC(=O)c1ccncc1 [ISONIAZID],16,16,16,16,16,16,16,32,16,16,16,16
